# AHR activator = activates the human aryl hydrocarbon receptor; P35869; AHR-responsive luciferase reporter cells, luminescence; activation, % at 5 µM; actives 2.5% (n = 320,000); AID 2796; in the data active = activation above about 47%;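 also: 0% = vehicle wells and 100% = reference agonist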
# MsrA inh = bovine MsrA inhibition | purified bovine MsrA, absorbance read-out | inhibition, % at 15.5 µM | actives 0.75% (n = 360,000); in the data active = inhibition above about 4.5%;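 also: 0% = vehicle wells with enzyme and 100% = reference inhibitor wells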
# HTR2A ag = activates the mouse 5-HT2A serotonin receptor; P35363; CHO-K1 mHTR2A beta-arrestin complementation, luminescence; percent of 30 µM serotonin response; activation, % at 7.6 µM; actives 0.66% (n = 360,000); AID 624169;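 active = activation above a run cutoff, the mean activation of all tested compounds plus 3 SD, cut at about 14% in these data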;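 also: 0% = plate median of compound wells and 100% = 30 µM serotonin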
# Target sequence (P35363 whole entry, looked up): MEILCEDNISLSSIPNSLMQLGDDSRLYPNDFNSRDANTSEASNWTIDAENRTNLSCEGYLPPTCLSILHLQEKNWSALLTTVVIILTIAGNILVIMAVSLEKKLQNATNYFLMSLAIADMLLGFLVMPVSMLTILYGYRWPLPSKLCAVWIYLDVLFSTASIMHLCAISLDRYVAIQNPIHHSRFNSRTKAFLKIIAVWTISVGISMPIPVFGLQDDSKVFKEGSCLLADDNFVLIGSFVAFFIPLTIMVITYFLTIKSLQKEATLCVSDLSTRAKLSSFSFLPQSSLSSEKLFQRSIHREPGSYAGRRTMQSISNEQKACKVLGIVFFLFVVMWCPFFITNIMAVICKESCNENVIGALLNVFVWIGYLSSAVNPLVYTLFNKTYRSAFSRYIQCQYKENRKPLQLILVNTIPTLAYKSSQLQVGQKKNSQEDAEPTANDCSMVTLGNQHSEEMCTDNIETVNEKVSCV
# MsrA act = bovine methionine sulfoxide reductase A activation. purified bovine MsrA, absorbance read-out. actives 0.3% (n = 360,000). activation, % at 10.6 µM; in the data active = activation above about 7.5%;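 also: 0% = vehicle and 100% = reference activator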
# TbMetRS inhib = blocks T. brucei methionyl-tRNA synthetase activity | purified T. brucei MetRS, ATP depletion, Kinase-Glo luminescence | inhibition, % at 11.9 µM | AID 624268 | actives 0.4% (n = 360,000);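 active = inhibition above a per-plate cutoff of the control wells' mean inhibition plus 3 SD, cut at about 5.5% in these data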;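 also: 0% = DMSO wells median and 100% = median of wells with control inhibitor compound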
#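 Assay system: T. brucei methionyl-tRNA synthetase, purified | Medium: HEPES buffer with MgCl2, KCl, DTT, spermine, BSA, pyrophosphatase | Compound: 11.9 µM single point | Incubation: 15 min enzyme-compound preincubation, 2 h reaction, 10 min detection, 25 °C | Measured by: Kinase-Glo luciferase luminescence reporting remaining unconsumed ATP | Measure: % inhibition normalized to control-well medians | Replication: Singlicate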
# AI-2 QS mod = modulates the Vibrio harveyi AI-2 quorum sensing system | actives 0.4% (n = 300,000) | activity change, % at 7.5 µM | Vibrio harveyi JMH597 AI-2 luminescence/OD600 ratio, 9 h; hits give low values; strain lacks LuxN and CqsS sensors; 0 = neutral-control median; in the data active = activity change below about -75%, passing the limit was not always enough;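 also: luminescence divided by OD600 gain over 9 h not by final OD600 alone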
# Active calls of the source: *; . = not tested or not shown. In the library only some 4.4% were active in any assay of this set; here they are far more common.
SMILES,AHR activator,MsrA inh,HTR2A ag,MsrA act,TbMetRS inhib,AI-2 QS mod
COc1ccc(Nc2nccc3c2nnn3C)cc1,62.1*,0.7,-0.9,-2.6,-0.2,22.2
CS(=O)(=O)NNC(=O)c1cc2cc3ccccc3nc2s1,10.8,-0.2,3.3,-2.0,-0.8,12.9
Nc1ccn([C@@H]2O[C@H](C(=O)N[C@H](Cc3ccccc3)C(=O)NCc3cccc4c3OCO4)[C@@H](O)[C@H]2O)c(=O)n1,.,0.4,.,.,.,.
CCCn1c(NC(=O)c2ccc(Br)cc2)nc2ccccc21,13.4,-0.7,-0.2,-3.6,-0.4,24.0
COc1ccc(NC(=O)CNc2cc(S(=O)(=O)N3CCOCC3)ccc2NCC2CCCO2)cc1 (centres undefined),-5.5,4.5,-1.6,-1.6,1.3,24.8
O=C(Nc1nc2c(Cl)c(Cl)ccc2s1)C1CC1,48.4*,1.7,-0.8,-3.6,-1.1,23.8
CCOc1ccccc1NC(=O)Cn1[nH]c(=O)c2ccccc2c1=O,64.4*,.,-1.6,-1.8,-0.6,37.5
CCCn1nnc(NC(=S)NC(=O)c2ccccc2OC)n1,56.9*,1.6,-9.0,1.2,-0.3,.
Cc1cc(Cl)ccc1OCC(=O)N(Cc1ccco1)c1c(N)n(Cc2ccccc2)c(=O)[nH]c1=O,.,0.4,5.9,-6.8,-0.2,.
Cc1cc(C)c(S(=O)(=O)N2CCCC(C(=O)NC3CC3)C2)c(C)c1 (centres undefined),2.3,0.2,3.1,-1.7,-0.3,28.7
Oc1c(N=Nc2ccccn2)ccc2ccccc12,67.8*,1.2,-11.7,-0.6,-1.2,32.0
Cc1ccc(/C=N/n2c(C3CCCCC3)n[nH]c2=S)s1,-0.3,1.4,3.3,-4.8,-0.9,-14.9
COc1ccc(N(CC(=O)N2CCOCC2)S(C)(=O)=O)cc1,1.3,-0.4,8.7,-9.1,-1.1,13.1
CCc1nc2ccc(C(=O)NCc3ccc4c(c3)OCO4)cn2c1N(C)CCC(C)C,.,-0.6,-2.8,-5.0,-0.3,.
O=C(Nc1nc2c(F)cc(F)cc2s1)C1CC1,55.2*,0.1,2.0,-8.9,-0.5,6.5
Cc1cc(Br)cn2c(Cc3ccccc3C(F)(F)F)c(-c3ccc(F)cc3)nc12,.,0.1,.,.,.,.
NS(=O)(=O)c1cc(Br)c2c(c1)S(=O)(=O)NCN2,.,-0.1,1.7,-0.2,-0.2,.
Cc1ccc(NC(=O)COc2ccc(Br)cc2CO)cc1S(=O)(=O)N1CCOCC1,0.3,0.5,-3.6,-0.1,0.0,.
CC(N)c1csc(Nc2ccc(C(=O)NCCO)cc2)n1 (centres undefined),.,2.7,-4.1,-0.3,-0.2,.
Cc1c(-c2nc(-c3ccc(C(F)(F)F)cc3)no2)n(C)oc1=O,101.2*,0.3,-3.1,-0.1,-0.2,8.8
O=C(Nc1ccc2c(c1)OCO2)c1ccc[n+]([O-])c1,48.3*,0.7,0.5,-3.1,0.2,15.7
COc1ccc(CNC(=O)CN2C(=O)COc3ccc(S(=O)(=O)N4CCC(C)CC4)cc32)cc1,1.7,-1.4,4.1,-2.9,0.0,51.1
COc1ccccc1C(=O)NNC(=S)NC(=O)c1sc2ccccc2c1Cl,47.6*,0.1,-3.2,-2.5,0.4,16.5
Cc1ccc(-n2c(C)cc(C3=NNC(=NC4CC4)SC3)c2C)cc1C,50.8*,3.1,-2.8,-1.7,-0.3,43.1
CCOCCc1nnc(NC(=O)CN2C(=O)c3ccccc3C2=O)s1,-2.5,1.8,4.1,-10.8,-1.6,-89.2*
SMILES,AHR activator,MsrA inh,HTR2A ag,MsrA act,TbMetRS inhib,AI-2 QS mod
CCCCn1c(NC(=O)c2ccccc2)nc2ccccc21,73.2*,2.5,-7.8,-10.6,-0.8,27.7
Cn1nc(C(=O)Nc2ccc(Cl)cc2)cc1C(=O)Nc1ccc(Cl)cc1,72.0*,-0.3,4.4,-2.1,-0.9,8.6
O=C(Nc1ccc(Cl)cn1)c1ccc2ccccc2n1,37.2,2.1,-1.4,-10.8,0.9,-0.9
Clc1cc(Br)ccc1OCCn1ccnc1,4.2,-0.4,-3.7,-3.3,0.2,21.0
CN1CC(=O)N(CC(=O)Nc2ccc(SC(F)F)cc2)C1=O,1.8,0.1,-0.8,-1.7,0.3,-86.5*
CCOCc1nnc(NC(=O)c2cccs2)s1,33.1,1.2,-2.2,2.1,-0.5,6.6

# Bioassay records deposited in PubChem by several laboratories.
